pIC50: −log10 of the molar value. The source made the active and inactive calls. No cut-off for these calls is given here.
Columns and labels:
HeLa [1] = assay: Cell cycle arrest in human HeLa cells assessed as accumulation at sub-G1 phase at 6 uM after 24 hrs by flow cytometry analysis relative to control; format: functional
In short: (§1)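 About 1 × 10^6 cells per plate seeded overnight, then treated with compound and harvested at set times. Cells fixed in 75% ethanol at -20°C for 12-24 h and stained 1 h with 100 µg/ml PI, 100 µg/ml RNase A and 0.3% NP-40 in PBS. DNA content measured by flow cytometry; phase fractions compared with sham-treated cells.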

HeLa [2] = assay: Cell cycle arrest in human HeLa cells assessed as accumulation at G0-G1 phase at 6 uM after 24 hrs by flow cytometry analysis relative to control; format: functional; in short: as §1
HeLa [3] = assay: Cell cycle arrest in human HeLa cells assessed as accumulation at S phase at 6 uM after 24 hrs by flow cytometry analysis relative to control; format: functional; in short: as §1
HeLa [4] = assay: Cell cycle arrest in human HeLa cells assessed as accumulation at sub-G1 phase at 6 uM after 48 hrs by flow cytometry analysis relative to control; format: functional; in short: as §1
HeLa [5] = assay: Cell cycle arrest in human HeLa cells assessed as accumulation at G0-G1 phase at 6 uM after 48 hrs by flow cytometry analysis relative to control; format: functional; in short: as §1
HeLa [6] = assay: Cell cycle arrest in human HeLa cells assessed as accumulation at S phase at 6 uM after 48 hrs by flow cytometry analysis relative to control; format: functional; in short: as §1
HeLa [7] = assay: Cell cycle arrest in human HeLa cells assessed as accumulation at G2/M phase at 6 uM after 48 hrs by flow cytometry analysis relative to control; format: functional; in short: as §1
MDA-MB-231 [8] = assay: Cell cycle arrest in human MDA-MB-231 cells assessed as accumulation at G0-G1 phase at 6 uM after 12 hrs by flow cytometry analysis relative to control; format: functional; in short: as §1
MDA-MB-231 [9] = assay: Cell cycle arrest in human MDA-MB-231 cells assessed as accumulation at S phase at 6 uM after 24 hrs by flow cytometry analysis relative to control; format: functional; in short: as §1
MDA-MB-231 [10] = assay: Cell cycle arrest in human MDA-MB-231 cells assessed as accumulation at G2/M phase at 6 uM after 24 hrs by flow cytometry analysis relative to control; format: functional; in short: as §1
MDA-MB-231 [11] = assay: Cell cycle arrest in human MDA-MB-231 cells assessed as accumulation at G0-G1 phase at 6 uM after 48 hrs by flow cytometry analysis relative to control; format: functional; in short: as §1
MDA-MB-231 [12] = assay: Cell cycle arrest in human MDA-MB-231 cells assessed as accumulation at G2/M phase at 6 uM after 48 hrs by flow cytometry analysis relative to control; format: functional; in short: as §1
MDA-MB-231 [13] = assay: Cell cycle arrest in human MDA-MB-231 cells assessed as accumulation at S phase at 6 uM after 72 hrs by flow cytometry analysis relative to control; format: functional; in short: as §1
[14] = Cell cycle arrest in human MCF10A cells assessed as accumulation at S phase at 6 uM after 12 hrs by flow cytometry analysis relative to control; format: functional, cell-based; details: MCF-10A; in short: as §1
[15] = Cell cycle arrest in human MCF10A cells assessed as accumulation at G2/M phase at 6 uM after 12 hrs by flow cytometry analysis relative to control; format: functional, cell-based; details: MCF-10A; in short: as §1
[16] = Cell cycle arrest in human MCF10A cells assessed as accumulation at G0-G1 phase at 6 uM after 24 hrs by flow cytometry analysis relative to control; format: functional, cell-based; details: MCF-10A; in short: as §1
[17] = Cell cycle arrest in human MCF10A cells assessed as accumulation at G0-G1 phase at 6 uM after 48 hrs by flow cytometry analysis relative to control; format: functional, cell-based; details: MCF-10A; in short: as §1
[18] = Cell cycle arrest in human MCF10A cells assessed as accumulation at sub-G1 phase at 6 uM after 72 hrs by flow cytometry analysis relative to control; format: functional, cell-based; details: MCF-10A; in short: as §1
[19] = Cell cycle arrest in human MCF10A cells assessed as accumulation at G0-G1 phase at 6 uM after 72 hrs by flow cytometry analysis relative to control; format: functional, cell-based; details: MCF-10A; in short: as §1
HeLa [20] = assay: Induction of DNA damage in human HeLa cells at 6 uM after 48 hrs by immunostaining; format: functional, cell-based
In short: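 γH2A.X (phospho-Ser139) immunostaining, with HeLa at 6 µM for 24 or 48 h and MDA-MB468 at 1 µM. Cells on coverslips fixed and permeabilized in ice-cold methanol at -20°C. Blocked in 1% FBS, primary antibody 1:200 overnight at 4°C, then fluorophore-conjugated secondary 1 h. DNA counterstained with DRAQ5.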

HeLa [21] = assay: Increase of histone 3 phosphorylation at Ser10 level in human HeLa cells at 6 uM after 48 hrs by Western blot analysis; format: functional, cell-based
In short: (§2)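 HeLa cells were sham-treated or given 6 µM and collected at set times. Lysed on ice in Tris pH 7.4/NaCl/EDTA/1% Triton X-100 with PMSF and protease inhibitors. 30-40 µg protein run on 8 or 10% gels, blotted to PVDF, probed overnight at 4°C and detected by ECL. Band levels normalized to GAPDH.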

HeLa [22] = assay: Increase of cyclin-B level in human HeLa cells at 6 uM after 48 hrs by Western blot analysis; format: functional, cell-based; in short: as §2
HeLa [23] = assay: Induction of apoptosis in human HeLa cells assessed as popcorn like morphology at 6 uM after 48 hrs by time lapse microscopy analysis; format: functional, cell-based
In short: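 Treated HeLa cells were followed by time-lapse microscopy, with images taken at set time points.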

Tubulin (Homo sapiens) = Tubulin (Homo sapiens) (UniProt P68371+Q9H4B7+P0DPH7+P68366+Q13509+Q71U36+P04350+Q3ZCM7+P07437+P68363+Q9BQE3+Q6PEY2+Q13885+Q9BVA1+Q9BUF5); assay: Inhibition of tubulin (unknown origin) polymerization at 6 to 12 uM measured every 1 min for 1 hr by automated plate reader analysis; format: protein-complex assay
In short: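 Cell-free assay: 4 mg/ml tubulin in 80 mM PIPES, 2 mM MgCl2, 0.5 mM EGTA, 1 mM GTP, 10% glycerol, pH 6.9, added to wells with ligand pre-warmed 2-3 min at 37°C. A340 read every min for 1 h.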

HeLa [24] = assay: Antiproliferative activity against human HeLa cells after 72 hrs by SRB assay; format: functional, cell-based
In short: (§3)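 Cells seeded at 4,000-5,000/well for 16 h, then exposed 72 h to serial dilutions of compound in DMSO; sham DMSO as 100% and TCA-treated wells as 0%. Fixed in 10% TCA at 4°C for 1 h, stained with 0.4% SRB for 30 min, dye solubilised in 10 mmol Tris pH 10.5, read at 540 nm. IC50 from sigmoidal dose-response curves; two biological replicates, four technical each.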

MCF7 = assay: Antiproliferative activity against human MCF7 cells after 72 hrs by SRB assay; format: functional, cell-based; details: MCF7, 72 h
In short: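 Cells seeded at 4,000-5,000/well for 16 h, then exposed 72 h to serial dilutions of compound in DMSO; sham DMSO as 100% and TCA-treated wells as 0%. IC50 from sigmoidal dose-response curves; two biological replicates, four technical each.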

MDA-MB-231 [25] = assay: Antiproliferative activity against human MDA-MB-231 cells after 72 hrs by SRB assay; format: functional, cell-based; details: MDA-MB-231, 72 h; in short: as §3
MDA-MB-468 = assay: Antiproliferative activity against human MDA-MB-468 cells after 72 hrs by SRB assay; format: functional, cell-based; details: MDA-MB-468, 72 h; in short: as §3
[26] = Antiproliferative activity against human MCF10A cells after 72 hrs by SRB assay; format: cell-based; details: MCF-10A; in short: as §3
HeLa [27] = assay: Cell cycle arrest in human HeLa cells assessed as accumulation at G0-G1 phase at 6 uM after 12 hrs by flow cytometry analysis relative to control; format: functional; in short: as §1

**Q.** Which Activity (HeLa [1]) does the source give for `FC(F)(F)c1cccc(/C=C\c2cc3ccccc3nc2Cl)c1` here?
**A.** 17.8%

**Q.** And the Activity (HeLa [2])?
**A.** 16.2%

**Q.** And the Activity (HeLa [3])?
**A.** 8.1%

**Q.** And the Activity (HeLa [4])?
**A.** 40.6%

**Q.** And the Activity (HeLa [5])?
**A.** 20.8%

**Q.** What about the Activity (HeLa [6]) of the same compound?
**A.** 12.9%

**Q.** What about the Activity (HeLa [7]) of the same compound?
**A.** 23.9%

**Q.** What about the Activity (MDA-MB-231 [8]) of the same compound?
**A.** 22.2%

**Q.** What about the Activity (MDA-MB-231 [9]) of the same compound?
**A.** 10.8%

**Q.** And the Activity (MDA-MB-231 [10])?
**A.** 38.3%

**Q.** What about the Activity (MDA-MB-231 [11]) of the same compound?
**A.** 36.3%

**Q.** And the Activity (MDA-MB-231 [12])?
**A.** 18.6%

**Q.** What about the Activity (MDA-MB-231 [13]) of the same compound?
**A.** 14.2%

**Q.** What about the Activity [14] of the same compound?
**A.** 52.9%

**Q.** And the Activity [15]?
**A.** 11.4%

**Q.** And the Activity [16]?
**A.** 49.2%

**Q.** And the Activity [17]?
**A.** 63.6%

**Q.** And the Activity [18]?
**A.** 12.1%

**Q.** What about the Activity [19] of the same compound?
**A.** 70.6%

**Q.** And the Activity (HeLa [20])?
**A.** inactive

**Q.** What about the Activity (HeLa [21]) of the same compound?
**A.** Active

**Q.** What about the Activity (HeLa [22]) of the same compound?
**A.** Active

**Q.** And the Activity (HeLa [23])?
**A.** Active

**Q.** And the inhibition (Tubulin (Homo sapiens))?
**A.** Active

**Q.** And the pIC50 (HeLa [24])?
**A.** 5.55

**Q.** And the pIC50 (MCF7)?
**A.** 5.45

**Q.** And the pIC50 (MDA-MB-231 [25])?
**A.** 5.43

**Q.** What about the pIC50 (MDA-MB-468) of the same compound?
**A.** 5.43

**Q.** What about the pIC50 [26] of the same compound?
**A.** 5.22

**Q.** What about the Activity (HeLa [27]) of the same compound?
**A.** 8%
